From ChEMBL document CHEMBL2380254, “Optimization of tocotrienols as antiproliferative and antimigratory leads” (Eur J Med Chem, 2013)

Experiments:
MOLT-4 = assay: Growth inhibition of human MOLT4 cells assessed as cell growth at 10 uM after 48 hrs by sulforhodamine B assay; type: functional; conditions: MOLT-4, 48 h, read-out: Activity
Procedure, shortened: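 Single 10 µM dose applied to suspension cells in RPMI 1640 with 5% FBS and 2 mM L-glutamine for 48 h at 37 °C. Settled cells were fixed with 80% TCA (16% final), stained with SRB, and read at 515 nm. Percent growth was calculated against time-zero and untreated control optical densities.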

SNB-75 = assay: Growth inhibition of human SNB75 cells assessed as cell growth at 10 uM after 48 hrs by sulforhodamine B assay; type: functional; conditions: SNB-75, 48 h, read-out: Activity
Procedure, shortened: (§1)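 Single-dose NCI-60 test at 10 µM. Cells were grown in RPMI 1640 with 5% FBS and 2 mM L-glutamine, preincubated 24 h, with T0 plates TCA-fixed. Exposure was 48 h at 37 °C, 5% CO2. Cells were fixed with cold TCA (final 10%, 4 °C, 60 min), stained with SRB and read at 515 nm. Percent growth was taken relative to T0 and untreated control; negative values denote cell kill.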

NCI-H226 = assay: Growth inhibition of human NCI-H226 cells assessed as cell growth at 10 uM after 48 hrs by sulforhodamine B assay; type: functional; conditions: NCI-H226, 48 h, read-out: Activity
Procedure, shortened: (§2)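 Single-dose NCI-60 screen: adherent cells in RPMI 1640 with 5% FBS were exposed to 10 µM for 48 h at 37 °C after a 24 h preincubation. They were fixed in situ with cold TCA (10% final), stained with 0.4% SRB in 1% acetic acid, solubilized in 10 mM Tris base, and read at 515 nm. Percent growth was taken relative to time-zero and control plates.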

MDA-MB-231 = assay: Antiproliferative activity against human MDA-MB-231 cells by MTT assay; type: functional, cell-based
Procedure, shortened: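 Cells plated at 8 × 10^3/well (MDA-MB-231) or 10^4/well (MCF7) in 96-well plates. Compounds fed in media with 5% FBS (MDA-MB-231) or 1% FBS (MCF7). MTT read-out of viable cells.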

SF-539 = assay: Growth inhibition of human SF539 cells assessed as cell growth at 10 uM after 48 hrs by sulforhodamine B assay; type: functional; conditions: SF-539, 48 h, read-out: Activity; procedure, shortened: as §2
MDA-MB-435 = assay: Growth inhibition of human MDA-MB-435 cells assessed as cell growth at 10 uM after 48 hrs by sulforhodamine B assay; type: functional; conditions: MDA-MB-435, 48 h, read-out: Activity; procedure, shortened: as §2
U-251 = assay: Growth inhibition of human U251 cells assessed as cell growth at 10 uM after 48 hrs by sulforhodamine B assay; type: functional; conditions: U-251, 48 h, read-out: Activity; procedure, shortened: as §1
SF-295 = assay: Growth inhibition of human SF295 cells assessed as cell growth at 10 uM after 48 hrs by sulforhodamine B assay; type: functional; conditions: SF-295, 48 h, read-out: Activity; procedure, shortened: as §2
PC-3 = assay: Growth inhibition of human PC3 cells assessed as cell growth at 10 uM after 48 hrs by sulforhodamine B assay; type: functional; conditions: PC-3, 48 h, read-out: Activity; procedure, shortened: as §2
[1] = Growth inhibition of human Hs 578T cells assessed as cell growth at 10 uM after 48 hrs by sulforhodamine B assay; type: functional; conditions: read-out: Activity
Procedure, shortened: (§3)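 NCI-60 single-dose screen at 10 µM: cells in RPMI 1640 with 5% FBS, preincubated 24 h, then exposed 48 h at 37 °C. TCA fixation (16% final for suspension cells), SRB staining, absorbance 515 nm. Percent growth relative to time-zero and untreated control plates; negative values indicate cell kill.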

A498 = assay: Growth inhibition of human A498 cells assessed as cell growth at 10 uM after 48 hrs by sulforhodamine B assay; type: functional; conditions: A498, 48 h, read-out: Activity; procedure, shortened: as §3

| SMILES | growth at 10 µM (MOLT-4) | growth at 10 µM (SNB-75) | growth at 10 µM (NCI-H226) | IC50 (MDA-MB-231) | growth at 10 µM (SF-539) | growth at 10 µM (MDA-MB-435) | growth at 10 µM (U-251) | growth at 10 µM (SF-295) | growth at 10 µM (PC-3) | growth at 10 µM [1] | growth at 10 µM (A498) |
| --- | --- | --- | --- | --- | --- | --- | --- | --- | --- | --- | --- |
| CC(C)=CCC/C(C)=C/CC/C(C)=C/CC[C@]1(C)CCc2c3c(c(C)c(C)c2O1)OCN(CCCCCCCCCCCCO)C3 | 90.5% | 94.6% | 93.3% | > 50 µM | 111% | 100% | 90.3% | 93.5% | 81.3% | 103% |  |
| CC(C)=CCC/C(C)=C/CC/C(C)=C/CC[C@]1(C)CCc2c(CNCCc3ccc(O)cc3)c(O)c(C)c(C)c2O1 | 54.6% | 68.1% | 105% |  | 113% | 81.3% | 93% | 105% | 79.5% | 133% | 104% |
| CC(C)=CCC/C(C)=C/CC/C(C)=C/CC[C@]1(C)CCc2c3c(c(C)c(C)c2O1)OCN(CCc1ccc(O)cc1)C3 | 40.4% | 69.2% | 111% | > 5 µM | 104% | 54.5% | 81.8% | 100% | 79.9% | 91.8% | 90.2% |
| COc1ccc(CCNCc2c(O)c(C)c(C)c3c2CC[C@@](C)(CC/C=C(\C)CC/C=C(\C)CCC=C(C)C)O3)cc1OC | 30.3% | 80.5% | 106% |  | 97% | 57.5% | 83.7% | 102% | 82.7% | 121% | 107% |
| CC(C)=CCC/C(C)=C/CC/C(C)=C/CC[C@]1(C)CCc2c3c(cc(C)c2O1)OCN(CCCCCCCCCCCCO)C3 | 48.5% | 97.7% | 80.6% | > 50 µM | 102% | 71.5% | 59.1% | 93.3% | 58.5% | 93.2% |  |
| CC(C)=CCC/C(C)=C/CC/C(C)=C/CC[C@]1(C)CCc2c3c(cc(C)c2O1)OCN(CCCCCCCCCCO)C3 | 67.6% | 74.5% | 89.8% | 12.4 µM | 98.3% | 101% | 74% | 114% | 88.7% | 99% |  |
| CC(C)=CCC/C(C)=C/CC/C(C)=C/CC[C@]1(C)CCc2cc(O)c(C)c(C)c2O1 [GAMMA-TOCOTRIENOL] | 84.3% | 84.3% | 90.8% | 9.4 µM | 101% | 102% | 102% | 105% | 96.6% | 102% |  |
| CC(C)=CCC/C(C)=C/CC/C(C)=C/CC[C@]1(C)CCc2c3c(c(C)c(C)c2O1)OCN(CCCCCCCCCCO)C3 | 79.5% | 91.4% | 92.6% | 15.7 µM | 97.6% | 98.3% | 78.7% | 111% | 84.3% | 96.5% |  |
| COc1ccc(CCN2COc3c(C)c(C)c4c(c3C2)CC[C@@](C)(CC/C=C(\C)CC/C=C(\C)CCC=C(C)C)O4)cc1OC | 76% | 82.8% | 97% | > 50 µM | 103% | 90.7% | 88.4% | 108% | 94.3% | 198% | 108% |
